Source: PubChem (several laboratories)
Only some compounds are listed: those with a hit (about 6.7% of all), similar ones and a draw of the others.
T cruzi repl = blocks replication of Trypanosoma cruzi | T. cruzi beta-gal in NIH3T3, luminescence, 90 h | inhibition, % (no concentration beside the values) | 300,000 tested, 1.4% active;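 active = mean inhibition across valid replicates above about 55%, limit read from the data; inconclusive = mean below that limit but half or more replicates reach it; inactive = mean below it, under half of replicates reach it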;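 also: signal also drops with host cell toxicity which is not excluded here; 0% = plate median of DMSO wells and 100% = zero luminescence signal; higher percent means less beta-gal luminescence so fewer parasites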
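Incubation – ≥90 h infection period, 3 h prior cell attachment · System – NIH/3T3 fibroblasts plus reporter T. cruzi · Doses – compound pinned at 50 nL/well, DMSO · Read-out basis – percent inhibition of parasite-derived β-gal signal · Signal – luminescent β-galactosidase signal after 60 min lysis · Also added – 5000 T. cruzi trypomastigotes/well · Medium – Low-serum DMEM with 2% FBS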
Beta apoptosis = blocks beta cell apoptosis; INS-1E cytokine-induced death, ATP luminescence, 48 h; percent of positive-control rescue, neutral wells zero; protection from apoptosis, % (test concentration not listed); 300,000 tested, 0.8% active; AID 435005;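 active = Every replicate reaches about 75%, or at least half do and their mean reaches it too, limit read from the data; inconclusive = At least half of replicates reach the limit but their mean does not; inactive = Under half of replicates reach the limit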;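 also: 0% = cytokine-treated negative control wells and 100% = positive control rescue; higher means more ATP so stronger rescue from cytokine killing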
PREPL inhibitor = inhibitors of human prolyl oligopeptidase-like enzyme PREPL. Q4J6C6. recombinant PREPL, fluorescence polarization activity-based probe. inhibition, % at 5.96 µM. 320,000 tested, 0.68% active. AID 2751;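 also: 0% = enzyme with DMSO and 100% = wells lacking enzyme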
Target sequence (Q4J6C6 whole entry, looked up): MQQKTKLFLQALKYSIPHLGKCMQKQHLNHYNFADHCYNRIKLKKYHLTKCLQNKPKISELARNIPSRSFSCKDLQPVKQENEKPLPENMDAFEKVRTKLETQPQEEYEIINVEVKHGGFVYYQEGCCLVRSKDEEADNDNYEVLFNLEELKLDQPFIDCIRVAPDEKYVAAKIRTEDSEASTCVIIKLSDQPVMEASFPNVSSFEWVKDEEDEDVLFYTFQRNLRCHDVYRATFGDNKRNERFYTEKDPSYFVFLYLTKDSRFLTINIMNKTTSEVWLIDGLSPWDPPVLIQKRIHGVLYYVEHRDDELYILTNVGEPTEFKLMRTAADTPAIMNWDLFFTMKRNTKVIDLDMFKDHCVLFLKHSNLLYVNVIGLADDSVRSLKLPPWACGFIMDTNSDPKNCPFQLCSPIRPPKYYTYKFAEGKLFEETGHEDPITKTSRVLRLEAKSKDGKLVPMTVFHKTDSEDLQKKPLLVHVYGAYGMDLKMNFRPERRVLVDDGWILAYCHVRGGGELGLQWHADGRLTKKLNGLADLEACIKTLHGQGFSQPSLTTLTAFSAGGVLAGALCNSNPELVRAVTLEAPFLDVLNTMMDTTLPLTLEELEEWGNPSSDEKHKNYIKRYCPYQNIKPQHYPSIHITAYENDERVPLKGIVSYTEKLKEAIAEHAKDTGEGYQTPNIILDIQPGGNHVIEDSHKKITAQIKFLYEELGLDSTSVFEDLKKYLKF
CSC inhib = cancer stem cell inhibition; cancer stem cell-like cells viability, luminescence; inhibition, % at 7.5 µM; 300,000 tested, 1.1% active; AID 2717; in the data active = inhibition above about 75%; inconclusive = no clear call, values can overlap the other calls; tested in HMLE shEcad cells
CHOP inh = blocks CHOP induction under ER stress; AID 2732; inhibition, % at 10 µM; CHO-K1 CHOP-promoter luciferase, tunicamycin-induced, 15-18 h; 220,000 tested, 3.8% active;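 active = compounds that reduced the stress-induced luciferase reporter signal by more than about 70% of percent inhibition, limit read from the data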;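 also: 0% = tunicamycin plus vehicle and 100% = wells without tunicamycin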
NR3A LBD binder = NR3A (human) ligand-binding domain modulation; Tm shift relative to glycine control, % at 25 µM; 340,000 tested, 2.5% active; NR3A LBD differential scanning fluorimetry, Tm shift; 0% = protein alone, 100% = glycine-bound protein; AID 1259313;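 active = melting temperature shift of at least 10% of the positive control shift, at one fixed dose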
PREPL inh cf = confirmation of human PREPL enzyme inhibitors. shares compounds with PREPL inhibitor. recombinant PREPL, fluorescence polarization activity probe. inhibition, % at 5.96 µM. 2,000 tested, 67% active. AID 2803;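 also: 0% = protein with DMSO and 100% = wells lacking protein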
* hit, by the source's call; u = inconclusive; x = not tested or not shown. Rule as the data show it, unless noted: active = inhibition above about 43%; inactive = the rest.

SMILES	T cruzi repl	Beta apoptosis	PREPL inhibitor	CSC inhib	CHOP inh	NR3A LBD binder	PREPL inh cf
CCCCCn1c(=O)[nH]c2cc(C(=O)Nc3ccc(OC)cc3)ccc2c1=O	-12	-4	6	-5	x	-2	x
CCC(CO)Oc1cc(NCc2ccc(Cl)cc2)c2ncn(C(C)C)c2c1 (centres undefined)	x	1	48*	x	x	-5	23
Cc1ccn2c(-c3csc(NCc4ccccc4)n3)c(C)nc2c1	11	1	45*	x	53	2	45*
NNC(=O)c1cc2cc(OC(F)(F)F)ccc2[nH]1	6	x	19	6	-5	-1	x
COc1ccc(NC(=O)NNC(=O)c2cc3ccccc3cc2O)cc1	-4	2	-1	7	x	-2	x
O=C(O)c1ccc(-n2c(O)c(C=C3N=c4ccccc4=N3)sc2=S)cc1	-2	4	-2	-5	4	-2	x
COc1ccc(-c2cn[nH]c2-c2ccc(OCc3ccccc3)cc2O)cc1OC	18	7	49*	43	27	0	32
CCCCCNc1nc(N2CCCC2)c2c(c1C#N)CCN(C)C2	52	18	55*	x	67	1	57*
Cc1cc(C)c(S(=O)(=O)c2cccc(Br)c2C)c(Cl)n1	13	-11	x	8	x	-2	x
Cc1ccccc1CN1CCN(C2CCC2)CC1CCO (centres undefined)	-14	x	-1	-4	x	2	x
CCc1ccccc1NC(=O)CN1CCN(C(=O)c2cccc(-n3cnnn3)c2)CC1	x	6	65*	-22	x	1	6
N#Cc1nnn(-c2cc(Cl)cc(Cl)c2)c1N	18	3	-6	7	29	-1	x
CCCCCCCCCCC[N+](C)(C)CC/C=C1/c2ccccc2Sc2ccc(Cl)cc21	51	98*	45*	59	x	-411	35
Cc1ccccc1NC(=O)CSc1nc2cc3c(cc2cc1C)CCC3	-30	x	-7	x	68	-5	x
COc1cc(C2CC(=O)Oc3c(C(CCN4CCCC(C)C4)c4ccc(N(C)C)cc4)c(OC)cc(OC)c32)cc(OC)c1OC (centres undefined)	7	3	46*	2	-6	0	52*
CCOc1cc(N2CCOCC2)c(OCC)cc1NC(=O)COC(=O)CCc1c[nH]c2ccccc12	-8	1	76*	-8	29	-3	69*
CC(=O)NCCNC(=O)c1ccc(CSc2nc3ccccc3s2)cc1	-8	-6	-1	-5	x	x	x
CC(C)c1ccc(NC(=O)c2csnn2)cc1	-16	2	7	5	40	4	x
COc1ccc(NC(=O)c2ccc(-c3ccc(-c4noc(C)n4)cc3C)cc2)cc1N1CCN(C)CC1	x	14	76*	56	5	2	60*
N#C/C(=C\c1ccc(O)cc1)c1nc2ccccc2o1	16	9	1	9	-21	8	x
COc1cc(C(=O)NC(=S)Nc2ccc(N3CCCC3)cc2)cc(OC)c1OC	33	-5	69*	-11	75*	-2	46*
CN(C(=O)c1cccc(NC(=O)Cc2ccc(NC(=O)C3CCN(C(=O)C4CCC4)CC3)cc2)c1)C1CCC1	x	x	x	x	x	1	x
CN(C)c1ccc(C(CNC(=O)c2ccccc2Br)c2c[nH]c3ccccc23)cc1 (centres undefined)	15	3	56*	2	40	-3	31
CC(=O)N1CCN(c2ccc(NCc3ccc4c(c3)OCO4)cc2)CC1	12	-5	72*	-10	26	-4	12
COc1ccc(NCc2nc3ccccc3n2CCOc2ccc(C)cc2)cc1	39	41	62*	-7	58	-2	60*
SMILES	T cruzi repl	Beta apoptosis	PREPL inhibitor	CSC inhib	CHOP inh	NR3A LBD binder	PREPL inh cf
CCSc1nc2ccccc2n1CC(N)=O	-3	4	8	3	16	0	x
COc1cc(C2C(C#N)=C(N)Oc3c2ccc2ccccc32)ccc1OCC(=O)Nc1ccc(C)cc1 (centres undefined)	0	0	33	37	60	1	x
Cc1ccc(Nc2nc(N)nc(CSC(=S)N3CCN(c4ccccc4)CC3)n2)cc1	27	-3	64*	u	59	-3	34
Cc1ccc(C)c(NC(=O)COC(=O)c2cccc3c2C(=O)c2ccccc2C3=O)c1	-22	0	60*	29	8	-11	47*
CCOCCCNC(=O)CCN1C(=O)c2ccccc2Sc2ncccc21	-5	-8	2	-8	x	-1	x
C#CC(=O)CC1(CN(Cc2ccccc2)C(=O)OC(C)(C)C)CCCCC1	x	x	x	x	x	3	x
CCOc1cc(/C=C(/C#N)c2ccc(F)cc2)ccc1OCc1ccc(C(=O)O)o1	-18	x	7	-18	13	0	x
Cn1cc(C2CC(c3ccccc3)=NN2C(=O)c2ccccc2)c2ccccc21 (centres undefined)	10	5	5	40	67	-1	x
O=C(Nc1ccc(NC(=O)N2CCN(c3ccccc3O)CC2)cc1)N1CCN(c2ccccc2O)CC1	1	-4	56*	12	x	1	52*
CCCCCN=C(N)N/N=C/c1c[nH]c2ccc(OC)cc12	36	56	80*	119*	x	-2	66*
O=C(OCC(=O)N1CCN(C(=O)c2ccco2)CC1)c1cncc(Br)c1	x	4	7	x	x	2	x
COc1ccc(C(=O)NC(=S)Nc2ccc3oc(=O)ccc3c2)cc1[N+](=O)[O-]	16	0	47*	12	x	1	3
COc1ccc(N2CCc3c(C)nc4c(OC)cc(OC)cc4c32)cc1	73*	x	52*	x	5	1	49*
C#CCOCCOCCOCCNc1nc(N2CCN(C(=O)CCCCCCCCCCNC(=O)[C@H](CCCCN)n3cc(CCO)nn3)CC2)nc(N2CCN(C(=O)CCCCCCCCCCNC(=O)[C@H](CCCCN)n3cc(CCO)nn3)CC2)n1	x	-3	58*	7	x	0	47*
C#CCOCCOCCOCCNc1nc(N2CCN(C(=O)CCCCCCCCCCNC(=O)[C@H](CCCCN)n3cc(CCO)nn3)CC2)nc(N2CCN(C(=O)CCCCCCCCCCNC(=O)[C@H](CCCN=C(N)N)n3cc(C[C@@H](C)CC)nn3)CC2)n1	x	63	56*	135*	x	26*	57*
O=C1S/C(=C\c2ccc(O)c([N+](=O)[O-])c2)C(=O)N1c1ccccc1Cl	11	29	13	31	48	2	x
Cc1ccc(-n2c(-c3ccc(Cl)cc3)c[n+]3c2CCC3)cc1	31	72	6	16	12	-3	x
C/C(=N\Nc1nc2ccccc2[nH]1)c1ccc2c(c1)OCO2	78*	16	47*	x	1	0	44*
COc1ccc(-c2nn(CCC#N)cc2C(=O)Nc2cccc(C(=O)O)c2)cc1OC	-13	-13	x	-5	x	-2	x
